Test results as given in ChEMBL document CHEMBL1764949, “Microbial transformation of (+)-nootkatone and the antiproliferative activity of its metabolites” (2011).
Values after ≈ are worked out from the molar mass of the structure shown.

What was measured:
HL-60 = assay: Antiproliferative activity against human HL60 cells by MTT assay; type: functional; conditions: read-out: ID50 (the source's name)
Outline: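 HL-60 promyelocytic leukemia cells in suspension in RPMI 1640 with 10% FBS, 2 mM glutamine, 1 mM pyruvate, glucose, antibiotics, 37 °C, 5% CO₂. Plated 10⁴ cells/well 24 h before dosing. Exposed 72 h to 0.1–100 µg/ml, ethanol vehicle. MTT (5 mg/ml stock) added for the last 3–4 h. SDS/DMF lysis for 24 h, OD 570 nm. ID₅₀ mean ± SD. Triplicates, 3–5 experiments.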

A549 = assay: Antiproliferative activity against human A549 cells by […]; type: functional; conditions: read-out: ID50 (the source's name)
Outline: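 A549 human lung adenocarcinoma cells grown at 37 °C, 5% CO₂ in RPMI 1640+Opti-MEM (1:1) with 5% FBS, 2 mM glutamine, penicillin/streptomycin. Plated 10⁴ cells/well 24 h before dosing. Exposed 72 h to 0.1–100 µg/ml, ethanol vehicle. Cold 50% TCA fixation at 4 °C for 1 h, 0.4% SRB stain, OD 540 nm. ID₅₀ per experiment, mean ± SD. Triplicates, 3–5 experiments.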

IC50 (HL-60) | IC50 (A549) | Compound
27.6 µg/mL (≈ 118 µM) | 167 µg/mL (≈ 713 µM) | C[C@@H]1CC(=O)C=C2CC[C@@H]([C@@]3(C)CO3)C[C@]21C
25.7 µg/mL (≈ 110 µM) | 62.7 µg/mL (≈ 268 µM) | C=C(C)[C@@H]1C[C@@H](O)C2=CC(=O)C[C@@H](C)[C@]2(C)C1
4.4 µg/mL (≈ 18.8 µM) | 36 µg/mL (≈ 154 µM) | C=C(CO)[C@@H]1CCC2=CC(=O)C[C@@H](C)[C@]2(C)C1
345 µg/mL (≈ 1380 µM) | 289 µg/mL (≈ 1150 µM) | C[C@@H]1CC(=O)C=C2[C@H](O)C[C@H]([C@@]3(C)CO3)C[C@]21C
284 µg/mL (≈ 1130 µM) | 325 µg/mL (≈ 1290 µM) | C[C@@H]1CC(=O)C=C2CC[C@@H](C(C)(O)CO)C[C@]21C (some centres undefined)
25.8 µg/mL (≈ 96.1 µM) | 290 µg/mL (≈ 1080 µM) | C[C@@H]1CC(=O)C=C2CC[C@](O)(C(C)(O)CO)C[C@]21C (some centres undefined)

Compound | IC50 (HL-60) | IC50 (A549)
C=C(C)[C@@H]1CCC2=CC(=O)C[C@@H](C)[C@]2(C)C1 [NOOTKATONE] | 4.27 µg/mL (≈ 19.6 µM) | 58.4 µg/mL (≈ 267 µM)
